{"data": "Assay results collected from several papers", "effect on": "enzyme activity", "action": "inhibitor", "KIT": "Mast/stem cell growth factor receptor Kit (KIT, Homo sapiens, UniProt P10721)", "KIT D816V": "Mast/stem cell growth factor receptor Kit (KIT, Homo sapiens, UniProt P10721, D816V)", "KIT V560G": "Mast/stem cell growth factor receptor Kit (KIT, Homo sapiens, UniProt P10721, V560G)", "note": "Protocols differ between the studies behind these lines."}
{"SMILES": "COc1cc2ncnc(Nc3ccc(Oc4ccccc4)c(C)c3C)c2cc1OC", "target": "KIT", "setting": "1 µM", "inhibition [%]": 8}
{"SMILES": "COc1cc2nccc(Oc3ccc(NC(=O)c4c5n(n(-c6ccc(F)cc6)c4=O)CCCC5)cc3)c2cc1OC", "target": "KIT", "setting": "0.1 µM", "inhibition [%]": -1}
{"SMILES": "O=C(CSc1nc2nccnc2c(=O)n1CCc1ccccc1)Nc1nccs1", "target": "KIT D816V", "setting": "10 µM", "inhibition [%]": 6}
{"SMILES": "CCOc1cc(-c2nncn2C)ccc1Nc1ncc2cc(C)nc(NCC(C)(C)C)c2n1", "target": "KIT", "assay": "FRET", "setting": "1 µM", "inhibition [%]": "< 15"}
{"SMILES": "CC/C(=N\\NC(=O)NCc1cccc(O)c1)c1ccc(O)c(C)c1O", "target": "KIT D816V", "setting": "0.1 µM", "inhibition [%]": 1.4}
{"SMILES": "COc1cc2ncnc(Nc3ccc(Oc4ccccc4)cc3C)c2cc1OC", "target": "KIT", "setting": "1 µM", "inhibition [%]": -1}
{"SMILES": "CN(C)C1CCN(CC#Cc2nn(C3CCCC3)c3nc(NCc4ccccc4)ncc23)C1 (stereo not shown)", "target": "KIT", "assay": "FRET", "setting": "10 µM", "inhibition [%]": 11}
{"SMILES": "COc1cc(-c2cc(-c3ccc(N4CCNCC4)cc3)cnc2N)cc(OC)c1OC", "target": "KIT V560G", "setting": "1 µM", "inhibition [%]": 5}
{"SMILES": "CNC(=O)c1cc2c(Oc3ccc(NC(=O)C4(C(=O)Nc5ccc(F)cc5)CC4)cc3)ccnc2cc1OC", "target": "KIT V560G", "assay": "radiometric", "setting": "1 µM", "inhibition [%]": 92}
{"SMILES": "CS(=O)(=O)Nc1cccc(-c2csc(NC(=O)CSc3nc4nccnc4c(=O)n3CCc3ccccc3)n2)c1", "target": "KIT D816V", "setting": "10 µM", "inhibition [%]": -1}
